Test results as given in ChEMBL document CHEMBL1137448, “Structure-activity studies on diphenylpyrazine derivatives: a novel class of prostacyclin receptor agonists” (Bioorg Med Chem, 2007).

Legend:
[1] = system: Plasma; test: Inhibition of ADP-induced platelet aggregation in human platelet rich plasma
[2] = Half life in Beagle dog at 3 mg/kg, po; format: ADME, organism-based, Canis lupus familiaris; set-up: dose 3 mg/kg, route oral; conditions: in vivo
Procedure, shortened: (§1)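 Animals were acclimatized (rats >1 week, dogs and monkeys >3 weeks) at 21–25 °C and 45–65% humidity, and were not fasted. Dosing was iv or oral to groups of three. Venous blood was sampled predose and at 5, 15 and 30 min and 1–24 h into heparin. Plasma was spun at 3000 rpm for 15 min at 4 °C and analysed by LC-MS (APCI/ESI positive, SIM/SRM). Values are mean ± SD, n=3.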

[3] = Cmax in Sprague-Dawley rat at 10 mg/kg, po; format: ADME, organism-based; set-up: dose 10 mg/kg, route oral; conditions: in vivo
Procedure, shortened: as §1

[4] = Half life in Sprague-Dawley rat at 10 mg/kg, po; format: ADME, organism-based; set-up: dose 10 mg/kg, route oral; conditions: in vivo
Procedure, shortened: as §1

[5] = AUC in cynomolgus monkey at 1 mg/kg, po; format: ADME, organism-based, Macaca fascicularis; set-up: dose 1 mg/kg, route oral; conditions: plasma
Procedure, shortened: as §1

[6] = Oral bioavailability in Sprague-Dawley rat at 10 mg/kg; format: ADME, organism-based; conditions: in vivo
Procedure, shortened: as §1

[7] = AUC in Sprague-Dawley rat at 10 mg/kg, po; format: ADME, organism-based; set-up: dose 10 mg/kg, route oral; conditions: plasma
Procedure, shortened: (§2)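 Compound given iv or po to non-fasted groups of three animals (acclimatized ≥1 week rats, ≥3 weeks dogs; fed standard diets, 21–25 °C). Venous blood at predose, 5, 15, 30 min, 1, 2, 4, 6, 8, 10, 24 h into heparinized tubes; plasma by centrifugation (3000 rpm, 15 min, 4 °C); drug measured by LC-MS (APCI or ESI positive, SIM/SRM). Values mean ± SD, n = 3.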

[8] = AUC in Beagle dog at 3 mg/kg, po; format: ADME, organism-based, Canis lupus familiaris; set-up: dose 3 mg/kg, route oral; conditions: plasma
Procedure, shortened: as §2

[9] = AUC in Beagle dog at 1 mg/kg, iv; format: ADME, organism-based, Canis lupus familiaris; set-up: dose 1 mg/kg, route intravenous; conditions: plasma
Procedure, shortened: as §2

[10] = Half life in Sprague-Dawley rat at 3 mg/kg, iv; format: ADME, organism-based; set-up: dose 3 mg/kg, route intravenous; conditions: in vivo
Procedure, shortened: as §1

[11] = Half life in Beagle dog at 1 mg/kg, iv; format: ADME, organism-based, Canis lupus familiaris; set-up: dose 1 mg/kg, route intravenous; conditions: in vivo
Procedure, shortened: (§3)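 Compound given iv or orally to non-fasted animals, groups of three; dogs and monkeys acclimatised over 3 weeks at 21–25 °C, 45–65% humidity. Venous blood drawn into heparinised tubes before dosing and at 5, 15, 30 min and 1, 2, 4, 6, 8, 10, 24 h; plasma by centrifugation (3000 rpm, 15 min, 4 °C), drug quantified by HPLC-MS in SIM or SRM mode; mean ± SD, n = 3.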

[12] = AUC in Sprague-Dawley rat at 3 mg/kg, iv; format: ADME, organism-based; set-up: dose 3 mg/kg, route intravenous; conditions: plasma
Procedure, shortened: as §2

[13] = Tmax in Beagle dog at 3 mg/kg, po; format: ADME, organism-based, Canis lupus familiaris; set-up: dose 3 mg/kg, route oral; conditions: in vivo
Procedure, shortened: as §1

[14] = Cmax in Beagle dog at 3 mg/kg, po; format: ADME, organism-based, Canis lupus familiaris; set-up: dose 3 mg/kg, route oral; conditions: in vivo
Procedure, shortened: as §1

[15] = Oral bioavailability in Beagle dog at 3 mg/kg; format: ADME, organism-based, Canis lupus familiaris; conditions: in vivo
Procedure, shortened: as §1

[16] = Tmax in Sprague-Dawley rat at 10 mg/kg, po; format: ADME, organism-based; set-up: dose 10 mg/kg, route oral; conditions: in vivo
Procedure, shortened: as §1

[17] = Half life in cynomolgus monkey at 1 mg/kg, po; format: ADME, organism-based, Macaca fascicularis; set-up: dose 1 mg/kg, route oral; conditions: in vivo
Procedure, shortened: as §3

[18] = Tmax in cynomolgus monkey at 1 mg/kg, po; format: ADME, organism-based, Macaca fascicularis; set-up: dose 1 mg/kg, route oral; conditions: in vivo
Procedure, shortened: as §3

[19] = Cmax in cynomolgus monkey at 1 mg/kg, po; format: ADME, organism-based, Macaca fascicularis; set-up: dose 1 mg/kg, route oral; conditions: in vivo
Procedure, shortened: as §3

In the case of CC(C)N(CCCCOCC(=O)NS(C)(=O)=O)c1cnc(-c2ccccc2)c(-c2ccccc2)n1 [SELEXIPAG], the IC50 [1] is reported as 6400 nM.
For CC(C)N(CCCCOCC(=O)O)c1cnc(-c2ccccc2)c(-c2ccccc2)n1, the half-life [2] was 6.2 h, the Cmax [3] was 1900 ng/mL and the half-life [4] was 3.6 h. For the same molecule, the AUC [5] was 650 ng·h/mL, the bioavailability [6] was 102% and the AUC [7] was 17700 ng·h/mL. For the same molecule, the AUC [8] was 176000 ng·h/mL, the AUC [9] was 72500 ng·h/mL and the IC50 [1] was 200 nM. It also gave a half-life [10] of 4.9 h, a half-life [11] of 5.9 h and an AUC [12] of 5200 ng·h/mL. It also gave a Tmax [13] of 0.8 h, a Cmax [14] of 14900 ng/mL and a bioavailability [15] of 80%. It also gave a Tmax [16] of 0.8 h, a half-life [17] of 5.6 h and a Tmax [18] of 2.3 h. The Cmax [19] was 110 ng/mL.
Work on CC#CCC(C)[C@H](O)/C=C/[C@@H]1[C@H]2c3cccc(CCCC(=O)O)c3O[C@H]2C[C@H]1O (stereo partly drawn) [BERAPROST SODIUM] yielded an IC50 [1] of 17 nM.
With CC#CCC(C)[C@H](O)/C=C/[C@@H]1[C@H]2C/C(=C/CCCC(=O)O)C[C@H]2C[C@H]1O (stereo partly drawn) [ILOPROST] the IC50 [1] was 5 nM.
Work on CN(CCc1cccc(OCC(=O)O)c1)c1cnc(-c2ccccc2)c(-c2ccccc2)n1 yielded an IC50 [1] of 2000 nM.
